Measurements from different studies.
Protocols differ between the studies behind these lines. Values after ≈ are worked out from the molar mass of the structure shown.
Organism: Cryptococcus neoformans

| SMILES | test | system | setting | quantity | value |
| --- | --- | --- | --- | --- | --- |
| O=C(CCCCCC[P+](c1ccccc1)(c1ccccc1)c1ccccc1)Nc1cc(O)c(O)c(O)c1.[Br-] | microbial growth, broth dilution | ATCC208821 | 24 h | MIC | 32 µg/mL |
| C[C@@H]1[C@H](O)[C@@H](C)/C=C/C=C/C=C/C=C/C=C/C=C/C=C/[C@H](O[C@@H]2O[C@H](C)[C@@H](O)[C@H](N)[C@@H]2O)C[C@@H]2O[C@](O)(C[C@@H](O)C[C@@H](O)[C@H](O)CC[C@@H](O)C[C@@H](O)CC(=O)O[C@H]1C)C[C@H](O)[C@H]2C(=O)O | microbial killing | ATCC90113 | – | MFC | 2.5 µg/mL (≈ 2.71 µM) |
| C#CCCCCCCCCC=CCC(O)CC(O)CO (stereo not drawn) | microbial growth, broth dilution | ATCC90113 | – | IC50 | > 8 µg/mL |
| C[C@@H]1[C@H](O)[C@@H](C)/C=C/C=C/C=C/C=C/C=C/C=C/C=C/[C@H](O[C@@H]2O[C@H](C)[C@@H](O)[C@H](N)[C@@H]2O)C[C@@H]2O[C@](O)(C[C@@H](O)C[C@@H](O)[C@H](O)CC[C@@H](O)C[C@@H](O)CC(=O)O[C@H]1C)C[C@H](O)[C@H]2C(=O)O | microbial growth | ATCC90113 | – | MIC | 0.68 µM |
| O=C(CCCCCCCCCC[P+](c1ccccc1)(c1ccccc1)c1ccccc1)Nc1ccc(O)c(O)c1.[Br-] | microbial growth, broth dilution | ATCC208821 | 24 h | MIC | > 32 µg/mL |
| C[C@@H]1[C@H](O)[C@@H](C)/C=C/C=C/C=C/C=C/C=C/C=C/C=C/[C@H](O[C@@H]2O[C@H](C)[C@@H](O)[C@H](N)[C@@H]2O)C[C@@H]2O[C@](O)(C[C@@H](O)C[C@@H](O)[C@H](O)CC[C@@H](O)C[C@@H](O)CC(=O)O[C@H]1C)C[C@H](O)[C@H]2C(=O)O | microbial growth, broth dilution | ATCC90113 | – | IC50 | 0.69 µg/mL (≈ 0.747 µM) |
| O=C(CCc1cc(O)c(O)c(O)c1)NCCCCCCCC[P+](c1ccccc1)(c1ccccc1)c1ccccc1.[Br-] | microbial growth, broth dilution | ATCC208821 | 24 h | MIC | > 32 µg/mL |
| C[C@@H]1[C@H](O)[C@@H](C)/C=C/C=C/C=C/C=C/C=C/C=C/C=C/[C@H](O[C@@H]2O[C@H](C)[C@@H](O)[C@H](N)[C@@H]2O)C[C@@H]2O[C@](O)(C[C@@H](O)C[C@@H](O)[C@H](O)CC[C@@H](O)C[C@@H](O)CC(=O)O[C@H]1C)C[C@H](O)[C@H]2C(=O)O | microbial growth | ATCC90113 | – | IC50 | 0.75 µg/mL (≈ 0.812 µM) |
| C#CCCCCCCCCCCCC(O)CC(O)CO (stereo not drawn) | microbial growth, broth dilution | ATCC90113 | – | IC50 | 8 µg/mL (≈ 28.1 µM) |
